The record followed here is ChEMBL document CHEMBL4364301 (Eur J Med Chem, 2019).

Active and inactive are the calls of the source. The rule behind the calls is not given here.

The subject of one data set is MCF7. Description: Antiproliferative activity against human MCF7 cells assessed as T/C value at 1 uM incubated for 96 hrs by propidium iodide based 2D monolayer assay. The format is functional.
Data set [1] has as its system CWR22R. Description: Antitumor activity against human 22Rv1 cells xenografted in NMRI mouse assessed as tumor volume quadrupling time at 100 mg/kg, ip administered for 16 days (reference value: 6.2 day). The data set is classed as functional. Summed up:
(§1)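 Male NMRI nu/nu mice carried hind-flank 22Rv1 implants and were randomised at 80–200 mm³ tumour volume. Compound was given i.p. at 100 mg/kg/day as 16–18 daily doses in 10% EtOH, 10% Cremophor EL, 5% dextrose; vehicle controls were treated likewise. Tumours were measured by two-dimensional caliper twice weekly and reported as relative tumour volume. T/C was taken from group medians; doubling and quadrupling times were derived from tumour volume.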

In data set [2] the test system is CWR22R. The experiment in a line: Antitumor activity against human 22Rv1 cells xenografted in NMRI mouse assessed as inhibition of tumor growth by measuring T/C value at 100 mg/kg, ip administered for 16 days and measured on day 14. The data set is classed as functional. Summed up: as §1
Data set [3] is described as follows: Toxicity in NMRI mouse xenografted with human 22Rv1 cells assessed as survival rate at 100 mg/kg, ip administered for 16 days and measured on day 40. The format is organism-based. To be noted: in vivo. Summed up: (§2)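 Male NMRI nu/nu 22Rv1-xenograft mice were dosed i.p. at 100 mg/kg/day for 16–18 daily doses in 10% EtOH, 10% Cremophor EL, 5% dextrose vehicle. Body weight was recorded to assess tolerance, and adjusted survival and group median body weight loss were reported.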

Data set [4] deals with CWR22R. Description: Antitumor activity against human 22Rv1 cells xenografted in NMRI mouse assessed as tumor volume doubling time at 100 mg/kg, ip administered for 16 days (reference value: 2.7 day). The format is functional. An outline of the steps: as §1
A short description of data set [5]: Toxicity in NMRI mouse xenografted with human 22Rv1 cells assessed as body weight loss at 100 mg/kg, ip administered for 16 days and measured on day 40. The format is organism-based. To be noted: in vivo, 384 h. Summed up: as §2
The test system of data set [6] is CWR22R. Description: Antitumor activity against human 22Rv1 cells xenografted in NMRI mouse assessed as reduction of tumor volume at 100 mg/kg, ip administered for 16 days and measured on day 10. The data set is classed as functional, organism-based. Summed up: as §1
For data set [7], the system named is CWR22R. Description: Antitumor activity against human 22Rv1 cells xenografted in NMRI mouse assessed as reduction of tumor volume at 100 mg/kg, ip administered for 16 days and measured on day 20. The data set is classed as functional, organism-based. An outline of the steps: as §1
Data set [8] can be described thus: Toxicity in ip dosed NMRI nu/nu mouse assessed as maximum tolerated dose. The conditions noted are these: in vivo. The format is organism-based.
The target in the next data set is T1, Androgen receptor (Rattus norvegicus, UniProt P15207).
T1 sequence (P15207 whole entry): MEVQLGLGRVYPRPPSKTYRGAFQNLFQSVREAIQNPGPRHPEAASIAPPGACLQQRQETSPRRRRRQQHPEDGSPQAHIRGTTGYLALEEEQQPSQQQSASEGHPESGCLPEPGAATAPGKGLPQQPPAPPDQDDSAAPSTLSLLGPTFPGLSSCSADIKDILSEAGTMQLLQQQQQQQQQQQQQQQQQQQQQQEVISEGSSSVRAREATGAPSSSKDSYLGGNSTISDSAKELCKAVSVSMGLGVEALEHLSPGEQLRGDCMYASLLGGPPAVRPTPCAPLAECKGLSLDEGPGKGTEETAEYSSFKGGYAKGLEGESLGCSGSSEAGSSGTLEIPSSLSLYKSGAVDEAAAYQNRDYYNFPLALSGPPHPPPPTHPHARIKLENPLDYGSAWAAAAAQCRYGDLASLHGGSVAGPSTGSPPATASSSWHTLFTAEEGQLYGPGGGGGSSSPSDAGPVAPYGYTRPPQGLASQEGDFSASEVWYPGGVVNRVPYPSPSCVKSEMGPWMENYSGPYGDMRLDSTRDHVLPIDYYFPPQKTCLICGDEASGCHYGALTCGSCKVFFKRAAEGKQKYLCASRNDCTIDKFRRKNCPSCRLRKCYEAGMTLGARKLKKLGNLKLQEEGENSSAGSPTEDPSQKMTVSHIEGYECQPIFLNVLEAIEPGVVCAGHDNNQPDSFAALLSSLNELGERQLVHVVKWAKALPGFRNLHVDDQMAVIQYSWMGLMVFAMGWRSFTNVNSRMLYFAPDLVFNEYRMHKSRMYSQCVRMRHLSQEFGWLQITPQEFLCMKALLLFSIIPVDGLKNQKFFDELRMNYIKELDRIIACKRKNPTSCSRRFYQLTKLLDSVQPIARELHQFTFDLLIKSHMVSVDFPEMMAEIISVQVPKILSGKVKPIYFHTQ
The experiment in a line: Antagonist activity at GAL4-DBD fused rat androgen receptor expressed in UAS-bla 293 cells assessed as reduction in R1881-induced activation incubated for 16 hrs followed by fluorescence substrate addition and measured after 2 hrs by beta lactamase reporter gene assay. The format is cell-based.

As for `CC(O)(CSc1cc(C(F)(F)F)cc(C(F)(F)F)c1)C(=O)Nc1cccc(C(F)(F)C(F)(F)F)c1` (racemic), the T/C in the data set on MCF7 amounted to 119%.

As to `CC(O)(COc1ccc(C(F)(F)C(F)(F)F)cc1)C(=O)Nc1cc(C(F)(F)F)cc(C(F)(F)F)c1` (racemic), the T/C in the data set with MCF7 was 115%.

On to `CC(O)(COc1ccc(S(F)(F)(F)(F)F)cc1)C(=O)Nc1cc(C(F)(F)F)cc(C(F)(F)F)c1` (racemic), for which the Time in the data set on CWR22R [1] is 14.3 days; in the data set with CWR22R [4] it was 6.7 days. Besides, in the data set on CWR22R [2], the T/C was 43.9%. Besides, the survival at 384 h in data set [3] was found to be 100%. The Activity entry in data set [5] is “Non-Toxic”. In addition, the outcome with CWR22R [6] and in the data set on CWR22R [7] was Active. For the same compound, in [8], the MTD stood at 100 mg/kg.

Consider `CC(O)(COc1cccc(S(F)(F)(F)(F)F)c1)C(=O)Nc1ccc([N+](=O)[O-])c(C(F)(F)F)c1` (racemic), for which the IC50 on Androgen receptor was found to be 540 nM.

For `CC(O)(COc1ccccc1C(F)(F)F)C(=O)Nc1ccc(S(F)(F)(F)(F)F)cc1` (racemic), at Androgen receptor, the 50% inhibitory concentration (IC50) was 1810 nM.
